Screens (PubChem BioAssay)
Most compounds without a hit are left out; they make up all but 3.4% or so of the library.
PHOSPHO1 inh – PHOSPHO1 (human) inhibition. Q8TCT1. recombinant PHOSPHO1, absorbance phosphatase assay. inhibition, % at 13.3 µM. actives 1.1% (n = 290,000); in the data active means inhibition above about 60%
Runt-CBFb FRET – blocks binding of human RUNX1 Runt domain to CBFb; actives 0.46% (n = 220,000); Q01196+Q13951; Cerulean-Runt/Venus-CBFb FRET ratio 530/480, 1 h; inhibition, % at 20 µM; AID 1496;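 active means inhibition over about 50% at 20 µM in the single-dose screen, limit read from the data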;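 further: 0% = DMSO wells and 100% = excess unlabeled CBFb competitor control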
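test system = Cerulean-Runt domain fusion protein, energy donor | probe or stimulus = Venus-CBFb binding partner, 100 nM | incubation = two 1 h room-temperature incubations shielded from light | detection = fluorescence energy transfer, 422 nm excitation, 530/480 nm emission | measure = loss of energy transfer signal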
Wee1 stabilizer – inhibitors of human Wee1 degradation; actives 1.2% (n = 220,000); HeLa Luc-Wee1K328M stability, luciferase luminescence; 100% = proteasome inhibitor MG132 effect; reporter increase, % at 5 µM;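 active means activation above the mean of all tested compounds plus 3 SD, set per screening run, cut at about 8.8% in these data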;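 further: cells exposed to compound for 20 h before luminescence read; 0% = DMSO alone and 100% = MG132 at 30 µM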
Target sequence (P30291 whole entry K328M): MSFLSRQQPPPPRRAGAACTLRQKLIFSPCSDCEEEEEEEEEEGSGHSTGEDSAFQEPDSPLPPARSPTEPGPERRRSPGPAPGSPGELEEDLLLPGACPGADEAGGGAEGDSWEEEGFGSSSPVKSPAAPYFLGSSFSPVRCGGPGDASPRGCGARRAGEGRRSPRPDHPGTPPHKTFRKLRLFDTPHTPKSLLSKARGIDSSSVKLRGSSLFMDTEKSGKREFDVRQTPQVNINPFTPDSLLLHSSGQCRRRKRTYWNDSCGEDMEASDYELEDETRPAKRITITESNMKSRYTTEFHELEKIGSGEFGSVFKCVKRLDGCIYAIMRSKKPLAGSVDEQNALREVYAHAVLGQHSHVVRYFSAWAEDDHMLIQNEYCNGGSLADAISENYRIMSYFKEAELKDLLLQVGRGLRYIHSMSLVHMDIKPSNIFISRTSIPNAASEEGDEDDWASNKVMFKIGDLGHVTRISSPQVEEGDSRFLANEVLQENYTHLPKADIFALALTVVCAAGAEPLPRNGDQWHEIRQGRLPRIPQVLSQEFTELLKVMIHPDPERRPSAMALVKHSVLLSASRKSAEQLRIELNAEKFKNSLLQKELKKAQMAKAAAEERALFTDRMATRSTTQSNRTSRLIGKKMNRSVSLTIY
Runt-SMMHC FRET – Runt domain-CBFb-SMMHC interaction inhibition; Q01196+Q13951; Cerulean-Runt/Venus-CBFb-SMMHC FRET ratio 530/480, 1 h; inhibition, % at 20 µM; actives 0.74% (n = 220,000);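 active means mean inhibition across duplicate retests at 20 µM reaching about 50%, limit read from the data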;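 further: 0% = DMSO wells and 100% = wells with excess untagged CBFb-SMMHC; inhibitors lower the FRET ratio by blocking Runt binding to CBFb-SMMHC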
RanGTP-Imp inh – disruptors of Ran-importin-beta complex formation – biochemical, FRET, CFP-Ran, YFP-importin-beta, homogeneous, primary screen. cell-free CFP-Ran/YFP-importin-beta FRET ratio. inhibition, % (test concentration not listed). actives 1.1% (n = 300,000);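 active means more than half of the replicate wells show a fall in the fluorescence ratio signal beyond about 16%, limit read from the data, passing the limit was not always enough; inconclusive means exactly half of the replicate wells pass the set limit; inactive means fewer than half of replicates pass the limit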;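 further: 0% = DMSO wells and 100% = Ran loaded with GDP instead of GTP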
HMGR II inh – blocks class II HMG-CoA reductase of Enterococcus faecalis; inhibition, % at 10 µM; purified E. faecalis HMGR, NADPH absorbance 340 nm kinetic; AID 1066; actives 0.41% (n = 190,000);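 active means inhibition above a set limit, the median over all tested compounds plus 3 SD, cut at about 9.5% in these data; inconclusive means no clear call, values can overlap the other calls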;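 further: enzyme runs in reverse so mevalonate oxidation gives rising NADPH absorbance; 0% = complete reaction with DMSO and 100% = background rate lacking mevalonate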
* hit, by the source's call; ? = inconclusive; · = no result given; ! = a repeat was not active.

SMILES	PHOSPHO1 inh	Runt-CBFb FRET	Wee1 stabilizer	Runt-SMMHC FRET	RanGTP-Imp inh	HMGR II inh
O=C(COc1ccc(Br)cc1Br)NC(=S)N1CCCc2ccccc21	83*	3	-2	-10	4	-5
COc1cccc(C(=O)NCCS(=O)(=O)NCc2ccccn2)c1	·	·	·	·	-7	·
COCCn1c(N)c(C(=O)OCc2ccccc2)c2nc3ccccc3nc21	7	17	1	65*	18*	-2
CCOC(=O)N1CCN(C(=O)C2CCC(=O)N(CCCc3ccccc3)C2)CC1 (stereo unspecified)	61*	·	·	·	1	·
CCOC(=O)C1=C(N)OC2=C(C(=O)CCC2)C1c1ccc(C)s1 (stereo unspecified)	-22	0	0	-6	?	-6
CC1=NN(C(=O)COc2ccc(C)c(C)c2)C(O)(c2ccc(Cl)cc2)C1 (stereo unspecified)	2	-1	4	4	-1	-4
Cc1cc(C)n(-c2nnc(C)n2N)n1	11	0	-2	2	-1	-3
COc1ccc(-c2nc3n(c(=O)c2C#N)CCS3)cc1	18	1	0	1	3	-7
CC(C)NC(=O)/C(C#N)=C/c1cccc(NC(=O)c2ccccc2Cl)c1	6	0	2	8	-3	-8
COc1ccc(N2CCN(C(c3cccs3)C(C)NC(=O)C(=O)N3CCOCC3)CC2)cc1 (stereo unspecified)	65*	·	·	·	3	·
S=c1[nH]cc(-c2ccccc2)n1-c1ccccc1Cl	-20	12	-2	32	-1	-4
Clc1ccc(-n2nnnc2SCc2c(-c3ccccc3)nc3sccn23)cc1	98*	5	-2	2	1	-7
CCN(C(=O)c1ccc2c(=O)n3c(nc2c1)CCCCC3)c1cc(OC)ccc1OC	65*	·	·	·	0	·
O=c1[nH]c2ccccc2cc1CN(CC1CCCO1)S(=O)(=O)c1ccccc1 (stereo unspecified)	14	·	·	·	3	·
CCCCCCNC(=O)N[C@H](C(=O)NCCC[C@H]1CN2C(=NC[C@H]2C)N1CCC(c1ccccc1)c1ccccc1)C(C)O (stereo partly specified)	-141	9	·	62*	·	·
CCOC(=O)c1c(S(=O)(=O)Nc2ccccn2)c(C)n(C)c1C	65*	·	·	·	0	·
S=c1[nH]c(-c2ccccc2)cn1/N=C/c1ccncc1	70*	9	2	25	3	·
C[C@H](NC(=O)c1nc[nH]c1C(=O)N[C@@H](CCCCNC(=O)OC(C)(C)C)C(=O)OC(C)(C)C)C(=O)OCc1ccccc1	-52	·	·	·	0	·
C=CCCC(=O)Nc1nc(C)c(-c2csc(Nc3cc(Cl)ccc3OC)n2)s1	99*	12	0	3	-2	1
Cc1c(C(=O)/C=C/N(C)C)nnn1-c1ccc(Cl)c(Cl)c1	-10	2	3	1	2	·
Cc1cccn2c(=O)c3cc(C(=O)NCc4cccnc4)c(=N)n(C)c3nc12	15	98*	·	74*	·	·
CC12CC(c3ccccc3O1)N(C(=O)c1ccco1)C(=S)N2c1ccc(F)cc1 (stereo unspecified)	71*	-1	1	0	-2	-2
Cc1cccc(NC(=O)CSc2ccc(-c3ccc4c(c3)OCO4)nn2)c1C	-56	-1	-2	0	?	17*
CC(Oc1ccccc1)C(=O)N=Nc1c(O)[nH]c2ccc(Br)cc12 (stereo unspecified)	-6	2	0	0	-1	2
N#C/C(=C(\O)c1ccco1)c1ccccn1	-11	0	3	-6	-2	-4
SMILES	PHOSPHO1 inh	Runt-CBFb FRET	Wee1 stabilizer	Runt-SMMHC FRET	RanGTP-Imp inh	HMGR II inh
COc1ccc(Nc2ncnc3c2oc2ccccc23)cc1	25	0	10*	3	?	-9
CC1CN(C(c2ccco2)c2sc3ncnn3c2O)CC(C)O1 (stereo unspecified)	100*	13	0	-2	9	0
Cc1ccc(-c2nc3cc(NC(=O)C(C)C)ccc3o2)cc1	10	-1	25*	-5	-1	-4
CC(=O)c1cccc(CN2CCN(Cc3ccc(C)cc3)C(CCO)C2)c1 (stereo unspecified)	23	3	0	-1	-1	-2
O=C(Nc1c2c(nc3ccccc13)CCCC2)c1ccccc1Cl	-19	-2	0	-2	1	-7
Cc1ccc(NC(=O)CCNC(=O)c2ccc(Br)cc2)cc1S(=O)(=O)N1CCCCCC1	·	·	·	·	0	·
Nn1c(SCC(=O)Nc2ccc3c(c2)OCO3)nncc1=O	20	2	6	7	-3	9.7*
CCOC(=O)C1=NN(c2cccc(C)c2)C2(S1)SC(C(C)=O)=C(C)N2c1ccccc1 (stereo unspecified)	62*	2	0	7	1	0
COc1ccccc1C(=O)Nc1ccc(Br)cc1C	18	0	3	2	7	0
CCCSc1nc(C)nc2c1c(=O)n(C)c(=O)n2C	10	1	-4	3	·	-14
Cc1cc(C(=O)Nc2cnc3ccccc3c2)ccc1[N+](=O)[O-]	32	1	9.1*	-1	1	-2
Cc1ccc(-c2nnn(CC(=O)N(CC3CCCO3)C(C(=O)NC3CCCC3)c3ccc(O)cc3)n2)o1 (stereo unspecified)	22	1	10*	3	7	-1
O=C1CCc2cc(S(=O)(=O)Nc3ccccc3)cc3c2N1CC3	·	·	·	·	7	·
CCc1nc(N=C(N)N)nc2ccccc12	20	-1	0	0	0	0
COc1cccc(CN(CC(=O)NC2CCCCC2)C(=O)c2csnn2)c1	14	·	·	·	6	·
COc1ccc2cc(C(c3nnnn3C3CCCC3)N3CCCCCC3)c3nnnn3c2c1 (stereo unspecified)	-13	0	-1	-6	-6	11*
COc1ccc(NS(=O)(=O)c2ccc(C)c(C(=O)N(C)Cc3ccc(C)cc3)c2)cc1	·	·	·	·	1	·
O=C(NN=C1CCCC1)c1cccs1	-10	-3	5	5	0	-2
Cn1c(=O)c2nc3ccccc3nc2n(C)c1=O	49	31	1	63*	7	-6
Cc1ccc(C)c2[nH]c(=O)c(C(c3nnnn3C3CCCC3)N3CCOCC3)cc12 (stereo unspecified)	-16	-4	0	1	-2	-5
COc1nc(N)nc2nc[nH]c12	20	·	·	·	4	·
O=C(O)c1cc(-c2ccc(N3CCOCC3)cc2)nn1-c1ccccc1Cl	-10	0	2	1	-1	21*
CC(CN1CCN(C/C=C/c2ccccc2)CC1)c1ccccc1 (stereo unspecified)	24	·	·	·	0	·
Cc1cc(C(=O)N2CCc3ccccc3C2)on1	36	·	·	·	-1	·
COc1ccc(-c2nnc(SCC(=O)Nc3cc(C)on3)n2N)cc1OC	75*	-1	-2	-5	3	-7
